Assay results: ChEMBL document CHEMBL5357041, “Discovery of novel β-elemene hybrids with hydrogen sulfide-releasing moiety possessing cardiovascular protective activity for the treatment of atherosclerosis” (RSC Med Chem, 2024)
Converted amounts (≈) assume the structure as drawn. The source made the active and inactive calls. The calls are words filed in the database; no cut-off is given here.

Tests used:
Thoracic aorta [1] = assay: Vasodilation activity against KCl-induced Sprague-Dawley rat thoracic aorta vessels contraction at 40 uM; type: functional
How it was run: (§1)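 Aortic rings of about 2 mm from anesthetized SD rats mounted in Krebs solution at 37 °C under oxygen, preload 9.8 mN, equilibrated about 1 h. Rings contracted with 25 mM K⁺, then compound added cumulatively. Relaxation (%) = (maximum KCl tension − tension after compound)/(maximum KCl tension − preload). ADT-OH served as control; mean ± SD, n = 4.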

Thoracic aorta [2] = assay: Vasodilation activity against KCl-induced Sprague-Dawley rat thoracic aorta vessels contraction at 1 uM; type: functional; how it was run: as §1
[3] = Cytotoxicity against mouse BMDM cells assessed as cell viability at 50 uM incubated for 24 hrs by MTT assay; type: toxicity, cell-based; details: BMDM cells (bone marrow-derived macrophages), read-out: Activity
How it was run: (§2)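 Primary bone marrow macrophages taken from 6-week-old male C57 mice and cultured 6–7 days before use. Compounds dosed for 24 h, then MTT added for 4 h and formazan dissolved in DMSO; absorbance read at 570 nm. Triplicate wells; medium-only and untreated-cell controls; mean ± SD, n = 4.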

Thoracic aorta [4] = assay: Vasodilation activity against KCl-induced Sprague-Dawley rat thoracic aorta vessels contraction at 5 uM; type: functional; how it was run: as §1
Thoracic aorta [5] = assay: Vasodilation activity against KCl-induced Sprague-Dawley rat thoracic aorta vessels contraction at 10 uM; type: functional; how it was run: as §1
[6] = Cytotoxicity against mouse BMDM cells assessed as cell viability at 100 uM incubated for 24 hrs by MTT assay; type: toxicity, cell-based; details: BMDM cells (bone marrow-derived macrophages), read-out: Activity; how it was run: as §2
Thoracic aorta [7] = assay: Vasodilation activity against KCl-induced Sprague-Dawley rat thoracic aorta vessels contraction at 20 uM; type: functional; how it was run: as §1
[8] = Induction of H2S release in phosphate buffer at 100 uM measured upto 150 mins under L-cysteine stimulated condition by microplate reader analysis; details: 2.5 h
How it was run: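 Compound (100 μM) incubated with 1 mM L-cysteine in phosphate buffer at 37 °C, sampled at 0–150 min. Each sample quenched with zinc acetate and trichloroacetic acid, then N,N-dimethyl-p-phenylenediamine and FeCl₃ in HCl added. Absorbance read at 670 nm after 10 min; H₂S quantified against a NaHS standard curve (5–150 μM).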

RAW264.7 = assay: Lipid lowering activity in ox-LDL stimulated mouse RAW264.7 cells at 50 uM by oil red O staining based microscopic analysis; type: functional, cell-based
How it was run: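 RAW 264.7 cells allowed to adhere 2 h, then exposed to ox-LDL (50 μg/mL) plus compound (50 μM) for 24 h. Cells fixed in 4% paraformaldehyde, stained with oil red O, rinsed in 60% isopropanol and counterstained with hematoxylin. Oil red O-positive area percentage quantified microscopically; ANOVA used.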

HUVEC [9] = assay: Cytotoxicity against HUVECs at 0.5 to 200 uM incubated for 24 hrs by MTT assay; type: toxicity, cell-based; details: human, dose 0.5-200 µM
How it was run: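 HUVECs bought from ATCC; compounds given for 24 h, then MTT (5 mg/mL, 20 μL/well) added for 4 h. Formazan dissolved in DMSO and absorbance read at 570 nm. Medium-only and untreated-cell wells served as controls.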

HUVEC [10] = assay: Inhibition of H2O2-induced oxidative damage in HUVECs preincubated for 24 hrs followed by H2O2 addition and measured after 2 hrs by MTT method; type: functional, cell-based; details: Homo sapiens, time 26.0 hrs
How it was run: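 HUVECs were seeded and grown 24 h at 37 °C, 5% CO₂, then given compound (0.5, 5 or 20 μM) for 24 h. Control and model wells received serum-free medium instead. Model and treated wells were then exposed to 1 mM H₂O₂ for 2 h, followed by MTT for 4 h, DMSO, and absorbance at 570 nm. Trolox was the positive control; mean ± SD, n = 5.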

Thoracic aorta [11] = assay: Vasodilation activity against KCl-induced Sprague-Dawley rat thoracic aorta vessels contraction in presence of glyburide; type: functional, tissue-based
[12] = Water solubility of the compound after 20 mins by HPLC analysis; type: physicochemical
How it was run: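 Compound suspended in 1 mL water at room temperature, sonicated 20 min and passed through a 0.22 μm filter. Filtrate analyzed by HPLC (MeCN/water 95:5, 1.0 mL/min, UV 254 nm) and quantified against a standard curve of 0.5–500 μg/mL in MeOH.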

Row | Activity [8] [µM] | solubility at 20 min [12] [µg/mL] | SMILES | Activity (Thoracic aorta [1]) [%] | Activity (Thoracic aorta [2]) [%] | viability at 24 h, 50 µM [3] [%] | Activity (Thoracic aorta [4]) [%] | Activity (Thoracic aorta [5]) [%] | viability at 24 h, 100 µM [6] [%] | Activity (Thoracic aorta [7]) [%] | Activity (RAW264.7) | Activity (HUVEC [9]) | inhibition (HUVEC [10]) | Activity (Thoracic aorta [11])
1 |  |  | C=C[C@]1(C)CC[C@@H](C(=C)C)C[C@H]1C(=C)COC(=O)CCCCC1CCSS1 (some centres not stated) | 17.27 | -19.8 | 157 | -2.4 | 20.75 | 336 | 24.52 |  |  |  | 
2 |  |  | C=C[C@]1(C)CC[C@@H](C(=C)COCCCCCCOc2ccc(C(N)=S)cc2)C[C@H]1C(=C)C | 12.18 | 6.68 | 279 | 4.72 | 0.07 | 17.1 | 10.31 |  |  |  | 
3 | 100 |  | C=C[C@]1(C)CC[C@@H](C(=C)COC(=O)CCC(=O)OCCOc2ccc(-c3cc(=S)ss3)cc2)C[C@H]1C(=C)C | 12.14 | 1.27 | 264 | 6.87 | 11.63 | 349 | 12.67 |  |  |  | 
4 |  |  | C=C[C@]1(C)CC[C@@H](C(=C)COC(=O)CCCCCC(=O)Oc2ccc(-c3cc(=S)ss3)cc2)C[C@H]1C(=C)C | 21.17 | -1.15 | 232 | 6.64 | 6.99 | 459 | 16.08 |  |  |  | 
5 | 20 |  | O=C(O)CCCCC1CCSS1 (stereo not drawn) [LIPOIC ACID, ALPHA] |  |  |  |  |  |  |  |  |  |  | 
6 |  |  | C=C[C@]1(C)CC[C@@H](C(=C)COC(=O)CCCCCC(=O)Oc2ccc(-c3nc(=O)ss3)cc2)C[C@H]1C(=C)C | 8.22 | -0.4 | 323 | 4.76 | 2.38 | 391 | 7.08 | Active |  |  | 
7 |  |  | C=C[C@]1(C)CC[C@@H](C(=C)COC(=O)CCC(=O)OCCOc2ccc(-c3nc(=O)ss3)cc2)C[C@H]1C(=C)C | 34.29 | -0.71 | 266 | 10.11 | 17.84 | 254 | 26.82 | Active |  |  | 
8 |  |  | C=C[C@]1(C)CC[C@@H](C(=C)COC(=O)CCCCCC(=O)Oc2ccc(C(N)=S)cc2)C[C@H]1C(=C)C | 6.38 | 1.2 | 177 | 4.53 | 2.67 | 219 | 4.19 |  |  |  | 
9 | 100 |  | C=C[C@]1(C)CC[C@@H](C(=C)COC(=O)C(NC(=O)CCC(=O)OCCOc2ccc(-c3cc(=S)ss3)cc2)C(C)CC)C[C@H]1C(=C)C (some centres not stated) | 14.29 | 1.7 | 295 | 3.38 | -6.76 | 584 | 4.83 |  |  |  | 
10 |  |  | C=C[C@]1(C)CC[C@@H](C(=C)COC(=O)CCCCCCC(=O)Oc2ccc(-c3cc(=S)ss3)cc2)C[C@H]1C(=C)C | 14.68 | 12.81 | 189 | 5.04 | 0.55 | 202 | 7.96 |  |  |  | 
11 |  |  | C=C[C@]1(C)CC[C@@H](C(=C)CO)C[C@H]1C(=C)C | 53.06 | 0.09 | 275 | 4.63 | 5.63 | 281 | 27.81 |  | Non-Toxic | Active | 
12 |  |  | C=C[C@]1(C)CC[C@@H](C(=C)COC(=O)CCCCC2CCSS2)C[C@H]1C(=C)C (some centres not stated) | 11.51 | -3.41 | 296 | -5.69 | 6.38 | 378 | 8.99 |  |  |  | 
13 |  |  | C=C[C@]1(C)CC[C@@H](C(=C)COC(=O)C(NC(=O)CCCCC2CCSS2)C(C)CC)C[C@H]1C(=C)C (some centres not stated) | 14.47 | -5.9 | 208 | -8.16 | 2.19 | 268 | 1.21 |  |  |  | 
14 | 100 |  | C=C[C@]1(C)CC[C@@H](C(=C)COC(=O)c2ccccc2C(=O)OCCOc2ccc(-c3cc(=S)ss3)cc2)C[C@H]1C(=C)C | 28.25 | -2.99 | 349 | 10.01 | 17 | 454 | 17.46 | Active | Non-Toxic | Active | 
15 |  |  | C=C[C@]1(C)CC[C@@H](C(=C)COCCCCOc2ccc(C(N)=S)cc2)C[C@H]1C(=C)C | 30.23 | 4.61 | 163 | 4.13 | 17.37 | 14.9 | 15.38 |  |  |  | 
16 |  |  | Oc1ccc(-c2cc(=S)ss2)cc1 | 75.01 | 3.08 |  | 5.39 | 42.24 |  | 61.69 |  | Non-Toxic | Active | inactive
17 |  |  | C=C[C@]1(C)CC[C@@H](C(=C)C)C[C@H]1C(=C)COC(=O)C(NC(=O)CCC(=O)OCCOc1ccc(-c2cc(=S)ss2)cc1)C(C)CC (some centres not stated) | 13 | 0.64 | 269 | 2.75 | 6.75 | 272 | 7.93 |  |  |  | 
18 |  |  | C=C[C@]1(C)CC[C@@H](C(=C)COC(=O)/C=C\C(=O)OCCOc2ccc(-c3cc(=S)ss3)cc2)C[C@H]1C(=C)C | 10.78 | -4.07 | 99 | 1.54 | 7.28 | 89.7 | 12.57 |  |  |  | 
19 |  |  | C=C[C@]1(C)CC[C@@H](C(=C)C)C[C@H]1C(=C)COC(=O)C(NC(=O)CCCCC1CCSS1)C(C)CC (some centres not stated) | 14.67 | 1.1 | 672 | 2.78 | -3.6 | 882 | 5.16 |  |  |  | 
20 |  |  | C=C[C@]1(C)CC[C@@H](C(=C)C)C[C@H]1C(=C)COC(=O)CCC(=O)OCCOc1ccc(-c2cc(=S)ss2)cc1 | 7.43 | 7.47 | 244 | -8.64 | 14.98 | 262 | 13.2 |  |  |  | 
21 | 100 | 40 (≈ 62.6 µM) | C=C[C@]1(C)CC[C@@H](C(=C)COC(=O)c2c(F)cccc2C(=O)OCCOc2ccc(-c3cc(=S)ss3)cc2)C[C@H]1C(=C)C | 61.41 | 18.12 | 193 | 25.08 | 38.87 | 347 | 51.85 | Active | Non-Toxic | Active | Active
22 | 50 |  | NC(=S)c1ccc(O)cc1 |  |  |  |  |  |  |  |  |  |  | 
23 |  |  | C=C[C@]1(C)CC[C@@H](C(=C)COCCCCCCCCOc2ccc(C(N)=S)cc2)C[C@H]1C(=C)C | 19.64 | -4.54 | 74.5 | 1.71 | 8.86 | 27.1 | 12.44 | Active |  |  | 
